Data set [1] in a line: Partition coefficient, log P of the compound. Format: physicochemical. As to conditions: octanol/water. The method, boiled down:
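Calculated from the measured octanol/MOPS pH 7.4 distribution coefficient divided by the fraction of neutral species at pH 7.4, which is derived from the measured pKa values.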

The subject of data set [2] is Rattus norvegicus. Put plainly: Iron-clearing efficiency in po dosed [59Fe]ferritin-loaded Wistar rat assessed as iron mobilization. Format: functional. Summed up: (§1)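 Male Wistar rats, normal, fasted, 190–230 g. Hepatocytes labelled with ⁵⁹Fe by tail-vein [⁵⁹Fe]ferritin; chelator given orally 1 h later, controls received water. Individual metabolic cages collected urine and faeces; food allowed 1 h after dosing, water unrestricted. Killed 24 h after ferritin; liver and gastrointestinal tract with contents and faeces gamma counted.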

The next data set deals with Plasmodium falciparum. Put plainly: Antimalarial activity against chloroquine-resistant Plasmodium falciparum TM267TR after 24 hrs by [3H]hypoxanthine. Format: functional, organism-based. Summed up:
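Clone maintained in human red cells in RPMI 1640 with 10% human serum, 25 mM HEPES and 25 mM NaHCO₃. Cultures were sorbitol-synchronized, washed, then diluted with normal red cells to 1% hematocrit and 0.5% parasitemia. Incubated with serial dilutions of chelator. ³H-hypoxanthine pulse for a further 18 h, then harvested and counted by scintillation. IC₅₀ by non-linear regression of triplicate dose-response curves.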

For data set [3], the system named is Rattus norvegicus. Put plainly: Iron-clearing efficiency in po dosed [59Fe]ferritin-loaded Wistar rat assessed as iron removal. The data set is classed as functional. Summed up: as §1
A short description of data set [4]: Octanol-MOPS buffer distribution coefficient, DC at pH 7.4. Format: physicochemical. The note with it: octanol/water. Summed up: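 Automated continuous-flow filter-probe method, 1-octanol versus 50 mM MOPS buffer pH 7.4, phases mutually presaturated. Compound dissolved in buffer to absorbance 0.5–1.5 units at a preselected wavelength; aqueous phase separated by hydrophilic cellulose filter and read by absorbance. n = 5.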

A short description of data set [5]: Dissociation constant, pKa corresponding to protonation of the 4-hydroxy group by spectrophotometric titration. Format: physicochemical. Summed up: (§2)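 Ligand protonation constants from an automated titration system, potentiometric and spectrophotometric read-outs. Values optimized by non-linear least-squares regression, accuracy ±0.02 pH unit.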
Data set [6] is described as follows: Dissociation constant, pKa corresponding to deprotonation of the basic substituent by spectrophotometric titration. The data set is classed as physicochemical. The method, boiled down:
as §2

The nature of data set [7]: Dissociation constant, pKa corresponding to dissociation of the 3-hydroxyl group by spectrophotometric titration. Format: physicochemical. The method, boiled down:
as §2

The nature of data set [8]: Dissociation constant, pKa corresponding to protonation of the 4-hydroxy group by potentiometric titration. Format: physicochemical. The method, boiled down:
as §2

Data set [9] in a line: Dissociation constant, pKa corresponding to deprotonation of the basic substituent by potentiometric titration. The data set is classed as physicochemical. The method, boiled down: as §2
The nature of data set [10]: Dissociation constant, pKa corresponding to dissociation of the 3-hydroxyl group by potentiometric titration. Format: physicochemical. Summed up:
as §2

SMILES strings stand for the structures.

As for `CCn1ccc(=O)c(O)c1C(C)O` (stereo unspecified), the logP (as a rule, the decadic logarithm of the partition coefficient of the neutral form, usually between octanol and water) in data set [1] was -0.557. Also, the Activity was 48.4% with Rattus norvegicus [2] and 44.5% in the data set with Rattus norvegicus [3]. Further, half-maximal inhibition with Plasmodium falciparum (IC50) was put at 45 µM. This molecule registered a D in data set [4] of 0.266.
As for `Cn1c(CO)cc(=O)c(O)c1CN1CCCCC1`, the pKa (in general, the pH at which an ionisable group is half protonated) in [5] turned out to be 2.41; in data set [6] it was 6.67; in data set [7], 10.4; in data set [8] it was 2.14; in [9], 6.74; in data set [10], 10.5. In data set [1], this molecule registered a logP of 0.295. Further, in the data set on Plasmodium falciparum, half-maximal inhibition (IC50) required 29 µM. The D in data set [4] is on record as 1.636.
On to `Cn1c(CO)cc(=O)c(O)c1CN1CCOCC1`, for which the pKa in data set [5] worked out at 2.14; in [6], 4.99; in data set [7], 9.75; in [8], 1.98; in data set [9] it was 5.1; in data set [10], 9.77. Moreover, the logP in data set [1] is -0.765. Further, the IC50 (in general, the midpoint of a concentration-inhibition curve) in the data set with Plasmodium falciparum worked out at 35 µM. The molecule also returned a D in data set [4] of 0.17.
For the molecule `Cc1c(O)c(=O)ccn1CCN1CCCCC1`, the pKa in [5] turned out to be 2.88; in data set [6], 7.47; in [7], 9.71; in data set [8], 2.77; in [9], 7.42; in data set [10], 9.63. The molecule further displayed a logP in data set [1] of 0.31. In addition, the Activity in the data set on Rattus norvegicus [2] stood at 22.7%; with Rattus norvegicus [3] it was 18.8%. In the data set on Plasmodium falciparum, this molecule yielded an IC50 of 35 µM. The D in data set [4] is given as 0.96.
As for `O=c1ccn(CCN2CCCCC2)c(CO)c1O`, the pKa in [5] is 2.2; in data set [6] it was 7.43; in data set [7], 9.24; in data set [8], 2.25; in [9], 7.35; in data set [10], 9.28. For the same molecule, in [1], the lipophilicity (logP) came to 0.019. For the same molecule, the Activity in the data set on Rattus norvegicus [2] came out at 23.3%; in the data set with Rattus norvegicus [3], 19.4%. It took 10 µM to reach half-maximal inhibition in the data set with Plasmodium falciparum (IC50). This molecule also showed a D in [4] of 0.501.
On to `Cc1c(O)c(=O)ccn1CCN(C)C`, for which the pKa came to 2.86 in [5]; 7.02 in [6]; 9.58 in data set [7]; 2.74 in data set [8]; 7.05 in [9]; 9.75 in data set [10]. This molecule also came in with a logP in [1] of -0.657. The Activity is 13% in the data set with Rattus norvegicus [2] and 9.1% in the data set with Rattus norvegicus [3]. The molecule further gave a 50% inhibitory concentration (IC50) with Plasmodium falciparum of 80 µM. The molecule further yielded a D in data set [4] of 0.154.
As for `Cn1cc(O)c(=O)cc1CN1CCCCC1`, the pKa in data set [5] worked out at 2.16; in data set [6] it was 6.72; in [7], 8.86; in [8], 2.15; in data set [9] it was 6.74; in data set [10] it was 8.85. This molecule came in with a logP in [1] of 0.64. The molecule further showed an IC50 in the data set on Plasmodium falciparum of 31 µM. Further, the D in data set [4] turned out to be 3.493.
With `CC(O)c1c(O)c(=O)ccn1CCN1CCCCC1` (stereo unspecified), the pKa is 2.14 in [5]; 7.35 in data set [6]; 8.73 in data set [7]; 2.17 in data set [8]; 7.37 in [9]; 8.7 in data set [10]. In [1], this molecule showed a logP of 0.242. The figures for the Activity in the data set on Rattus norvegicus [2] and with Rattus norvegicus [3] were 23.1% and 19.2%, respectively. The IC50 in the data set with Plasmodium falciparum came out at 8 µM. In addition, in [4], the D was determined as 0.908.
On to `CCc1c(O)c(=O)ccn1CCCn1ccnc1`, for which the pKa worked out at 3.15 in [5]; 6.47 in data set [6]; 9.66 in data set [7]; 3.09 in data set [8]; 6.55 in [9]; 9.71 in [10]. In data set [1], this molecule showed a logP of -0.326. Moreover, the Activity in the data set with Rattus norvegicus [2] is 6.8%; with Rattus norvegicus [3] it was 2.9%. This molecule displayed an IC50 with Plasmodium falciparum of 65 µM. The same molecule yielded a D in data set [4] of 0.42.
Take `Cc1c(O)c(=O)ccn1CCCn1ccnc1`: the pKa was 3.08 in [5]; 6.71 in [6]; 9.82 in data set [7]; 3.13 in data set [8]; 6.6 in data set [9]; 9.92 in data set [10]. For the same molecule, the logP in data set [1] was -0.392. Besides, the Activity is given as 5.3% with Rattus norvegicus [2] and 1.4% in the data set with Rattus norvegicus [3]. In the data set on Plasmodium falciparum, this molecule came in with an IC50 of 85 µM. Moreover, the D in data set [4] worked out at 0.344.
Take `CCN(CC)CCn1ccc(=O)c(O)c1C`: the pKa was 2.66 in data set [5]; 7.5 in [6]; 9.6 in [7]; 2.63 in data set [8]; 7.53 in [9]; 9.65 in data set [10]. Besides, in [1], the logP stood at 0.059. In addition, the Activity with Rattus norvegicus [2] stood at 12.4%; in the data set on Rattus norvegicus [3], 8.5%. Also, in the data set with Plasmodium falciparum, the IC50 was 50 µM. In data set [4], this molecule had a D of 0.493.
As for `CCc1c(O)c(=O)ccn1CCN1CCCCC1`, the pKa in [5] came to 2.74; in data set [6], 7.38; in data set [7], 9.7; in data set [8], 2.73; in [9] it was 7.34; in [10], 9.67. The same molecule returned a logP in data set [1] of 0.946. In addition, the values for the Activity in the data set on Rattus norvegicus [2] and in the data set on Rattus norvegicus [3] were 30.4% and 26.5%, respectively. Also, the IC50 with Plasmodium falciparum was 25 µM. In [4], this molecule came in with a D of 4.591.
For `Cc1c(O)c(=O)ccn1CCN1CCOCC1`, the pKa in [5] worked out at 2.64; in data set [6], 4.91; in data set [7], 9.68; in data set [8] it was 2.67; in [9], 4.89; in data set [10] it was 9.71. Besides, the logP in [1] was -0.909. In the data set with Plasmodium falciparum, 50 µM corresponded to half-maximal inhibition (IC50). Also, the D in [4] was determined as 0.122.
As to `Cc1cc(=O)c(O)c(CN2CCCCC2)n1C`, the pKa in [5] amounted to 2.73; in [6], 6.98; in [7] it was 10.3; in data set [8], 2.5; in data set [9], 7.07; in data set [10], 10.8. This molecule also registered a logP in data set [1] of 0.559. Moreover, half-maximal inhibition in the data set with Plasmodium falciparum (IC50) was put at 23 µM. The D in data set [4] came out at 2.536.
For the molecule `CCc1c(O)c(=O)ccn1CCN(C)C`, the pKa stood at 2.68 in data set [5]; 7.16 in data set [6]; 9.58 in data set [7]; 2.62 in data set [8]; 6.88 in data set [9]; 9.66 in data set [10]. In data set [1], the logP is -0.114. Also, the Activity with Rattus norvegicus [2] is on record as 20.3%; in the data set on Rattus norvegicus [3] it was 16.4%. For the same molecule, 85 µM corresponded to half-maximal inhibition in the data set with Plasmodium falciparum (IC50). Besides, the D in data set [4] came to 0.538.
Take `O=c1cc(CN2CCCCC2)n(CCN2CCCCC2)cc1O`: the pKa turned out to be 2.04 in data set [5]; 7.6 in data set [6]; 8.95 in [7]; 1.16 in data set [8]; 7.58 in data set [9]; 8.83 in data set [10]. The molecule further came in with a logP in data set [1] of 1.84. The same molecule registered an IC50 with Plasmodium falciparum of 21.5 µM. For the same molecule, the D in [4] is 26.11.
In the case of `Cc1cc(=O)c(O)c(CN2CCOCC2)n1C`, the pKa in [5] is 2.43; in [6] it was 4.82; in data set [7], 9.72; in data set [8], 2.38; in data set [9], 4.89; in [10], 10.1. Besides, the logP in data set [1] is -0.435. Further, the half-maximal inhibitory concentration (IC50) in the data set on Plasmodium falciparum came to 50 µM. In [4], the D was determined as 0.364.
The molecule `CCc1c(O)c(=O)ccn1CC` registered a logP in [1] of 0.257. Also, the results for the Activity in the data set with Rattus norvegicus [2] and in the data set with Rattus norvegicus [3] were 58.3% and 54.4%, respectively. The IC50 in the data set with Plasmodium falciparum stood at 55 µM. The same molecule showed a D in [4] of 1.79.
For the molecule `Cc1c(O)c(=O)ccn1C` [DEFERIPRONE], the Activity in the data set with Rattus norvegicus [2] was determined as 13.4%; with Rattus norvegicus [3], 9.5%. For the same molecule, inhibition in the data set with Plasmodium falciparum was half-maximal at 67.5 µM (IC50). This molecule also had a D in data set [4] of 0.17.
